Screens deposited in PubChem by several laboratories.
The list is not random: actives were taken first. Their share in the collection is about 1.9%.
KLK7 zymogen act – activators of human kallikrein-7 zymogen; P49862; purified proKLK7, EDANS-DABCYL substrate fluorescence; 100% is mature enzyme control, 0% vehicle; activation, % at 7 µM; 0.9% of 370,000 active;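 active = activation above the mean of all tested compounds plus 3 SD, computed per campaign excluding outliers beyond control limits, cut at about 13% in these data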
Target sequence (P49862 whole entry, looked up): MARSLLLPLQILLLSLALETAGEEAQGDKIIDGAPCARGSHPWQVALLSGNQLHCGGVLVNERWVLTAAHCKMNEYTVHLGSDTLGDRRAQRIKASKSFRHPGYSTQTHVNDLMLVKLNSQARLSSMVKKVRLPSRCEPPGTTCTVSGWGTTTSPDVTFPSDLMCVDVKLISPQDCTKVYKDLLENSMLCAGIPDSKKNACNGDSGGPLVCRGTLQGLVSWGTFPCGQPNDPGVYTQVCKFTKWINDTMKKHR
V-ATPase pH – yeast V-ATPase proton transport regulation by pHLuorin | S. cerevisiae, pHLuorin cytosolic pH fluorescence | response, % at 10 µM | 0.37% of 350,000 active | AID 504577; in the data active = response mostly above about 7.3%, no sharp cut-off; inactive = mostly below about 5.4%; also: actives read high
T cell HTS – T cell immune modulation candidate; 2C CD8+ T cell-vesicle binding, flow cytometry; hits give low values; response (vesicle binding), % at 7 µM; 0.068% of 330,000 active; AID 2052;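 active = response, share of CD8 T cells binding vesicles, and their 90th percentile fluorescence all below set limits, cut at about 80% in these data, passing the limit was not always enough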;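 also: values below 100% mean blocked vesicle binding to the CD8+ T cells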
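Read-out – percent CD8+ FL2 mean versus row control · System – murine 2C transgenic CD8+ T lymphocytes · Times – 1.5 h cell–vesicle binding at 37 °C, then 20 min icy labelling · Control set – naked vesicles low, QL9 vesicles with vehicle high · Detection – cytometric PE anti-B7-1 and Alexa647 anti-CD8 signals after 1% paraformaldehyde fixation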
Yeast superoxide – caloric restriction mimetics inhibiting age-related superoxide in yeast | S. cerevisiae aged cells, superoxide DHE fluorescence; hits give low values | superoxide response (% of plate mean), % at 10 µM | 0.18% of 330,000 active;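 active = superoxide response under a set limit, about three screen SD below normal, cut at about 65% in these data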;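 also: yeast aged for seven days with compound at 30 °C before DHE staining; 100% = average MFI of all compound-treated wells on the plate with controls excluded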
Rce1 inhib – blocks yeast Ras-converting enzyme; calls only; 0.27% of 290,000 active; Q03530; AID 2563; yeast membranes, quenched prenylated peptide cleavage fluorescence;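 active = fall in fluorescence gain of 50% or more versus controls, with final raw signal at or below 3038400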;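 also: plate controls were neutral control wells for no effect and wells lacking membranes for full effect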
Target sequence (Q03530 whole entry, looked up): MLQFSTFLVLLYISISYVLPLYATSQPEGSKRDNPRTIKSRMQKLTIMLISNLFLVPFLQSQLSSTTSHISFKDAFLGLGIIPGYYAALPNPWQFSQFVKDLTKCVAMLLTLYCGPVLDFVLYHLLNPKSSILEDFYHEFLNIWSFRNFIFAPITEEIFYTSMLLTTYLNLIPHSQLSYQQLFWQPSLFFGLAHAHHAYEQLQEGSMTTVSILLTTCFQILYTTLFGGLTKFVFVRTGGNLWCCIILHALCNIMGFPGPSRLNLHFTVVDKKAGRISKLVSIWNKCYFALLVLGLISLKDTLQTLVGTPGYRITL
MIN6 prolif – MIN6 beta-cell proliferation induction | MIN6 cells proliferation, ATPlite luminescence, 48 h; cells starved in 0.2% serum; 100% = growth in 10% serum | proliferation, % at 10 µM | 0.29% of 330,000 active;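 active = compounds whose signal lies at least 3.5 SD above the mean of all wells on their plate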;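 also: 0% = DMSO-treated cells in low-serum medium and 100% = 10% serum control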
Numbers without * were called inactive; i = inactive; nt = no result shown; + = active, no number.

SMILES | KLK7 zymogen act | V-ATPase pH | T cell HTS | Yeast superoxide | Rce1 inhib | MIN6 prolif
CCOC(=O)c1c(C)c(C(=O)Nc2cc(OC)ccc2OC)c(C)n1CC | -0.2 | 14.9* | 189.2 | 86.8 | i | nt
O=C(Nc1nc2ccccc2s1)c1cccc(S(=O)(=O)N2CCc3ccccc32)c1 | -0.2 | 1.9 | 379.2 | i | i | -6.2
CN(C)CCN(C(=O)c1ccc2ccccc2c1)c1nc2ccc(Br)cc2s1 | 0.0 | 3.0 | 389.5 | 118.9 | + | 0.4
CC(Oc1cccnc1[N+](=O)[O-])C(=O)N1CCc2ccccc21 (configuration not stated) | -0.4 | 0.1 | 402.9 | 114.4 | nt | -3.8
CCOC(=O)c1cc2c(=O)n3ccccc3nc2n(Cc2ccco2)c1=NC(=O)c1ccc(OC)cc1OC | 16.5* | -1.6 | 140.5 | 115.7 | i | 4.1
COc1cc2c(cc1OC)C(c1ccccc1)CC2=O (configuration not stated) | -0.4 | 3.5 | 310.8 | 125.3 | i | 2.3
O=C(O)c1ccc(N/N=C/c2cn(Cc3ccccc3F)c3ccccc23)cc1 | -3.5 | -2.5 | 180.3 | 93.9 | + | -2.1
CN1CCN(c2nc(-c3ccccc3)c3cc(Cl)ccc3n2)CC1 | -1.4 | -1.8 | 234.2 | 88.6 | i | -3.5
COC(=O)[C@]12C[C@H](CC(=O)N3CCCCC3)C(=O)N(Cc3ccc4c(c3)OCO4)C1=C[C@H](COCc1ccccc1)O[C@@H]2C | -0.1 | nt | nt | nt | nt | nt
CCN(CC)C(=O)CSc1nnc(-c2cccs2)o1 | 0.8 | nt | nt | nt | nt | nt
O=C(CSc1nnc(C2CC2)n1CC1CCCO1)Nc1cccc(Cl)c1 (configuration not stated) | -0.6 | 3.9 | 207.6 | 104.3 | i | 0.3
COc1ccc2c(c1)C(c1ccc([N+](=O)[O-])cc1)=NNC(c1ccco1)=N2 | 0.4 | -0.3 | 0.0* | 92.4 | i | -0.5
O=C(C[C@@H]1C/C=C\C[C@H](Cc2ccc(F)cc2)C(=O)OC[C@H]2CCCN2C1=O)NCCO | 0.8 | -1.8 | 260.3 | 83.6 | nt | -0.7
Nc1ccc2nc3c(=O)n(CCc4ccccc4)c(=O)[nH]c3nc2c1 | -1.9 | 51.3* | 549.4 | 113.7 | i | -3.6
CCOC(=O)[C@@H]1c2[nH]c3ccccc3c2C[C@@]2(C(=O)OC)C=CCN12 | 0.6 | nt | nt | nt | nt | nt
CCn1nc(C)cc1C(=O)NC1CC(C)(C)Cc2c1cnn2-c1cccc(F)c1 (configuration not stated) | -0.1 | 3.2 | 681.5 | 97.7 | + | -2.5
COc1ccc(C2Nc3ccccc3C(=O)N2NC(C)=O)cc1OC (configuration not stated) | 11.1 | -0.1 | 293.6 | 93.9 | i | -3.1
Cc1cccc(N2C(=O)c3cccc4c(N5CCCCC5)c([N+](=O)[O-])cc(c34)C2=O)c1C | 0.0 | -1.4 | 208.5 | 105.3 | + | -1.0
CC1OC(CC(=O)O)CC2=C1C(=O)c1c(O)cccc1C2=O (configuration not stated) | 1.8 | 116.6* | nt | nt | nt | nt
COC(C/C=C\C(=O)COCc1ccccc1)OC | nt | nt | nt | nt | i | -6.5
Cc1cc(OCC(=O)N2CCC(C(=O)O)CC2)c2c(C)cc(=O)oc2c1 | 9.7 | -2.5 | 507.9 | 131.1 | + | 2.5
Cc1cc(C)c2c(=N)c3ccccc3n(CCCCCCCCn3c4ccccc4c(=N)c4c(C)cc(C)nc43)c2n1 | 36.7* | -16.4 | nt | nt | nt | nt
COc1ccc(CNC(=O)C2(C)Cc3c(-c4ccc5c(c4)OCO5)ccnc3O2)cc1OC (configuration not stated) | 0.4 | nt | nt | nt | nt | nt
Cc1ccc(NC(=O)COC(=O)CCc2c[nH]c3ccccc23)c(C)c1 | -0.2 | -3.1 | 0.0* | 104.0 | nt | 6.6
COc1ccc(CCC(=O)N(C)CC(=O)Nc2ccc(N3CCOCC3)cc2)cc1 | 0.2 | 0.0 | 221.8 | 101.0 | nt | -0.1
SMILES | KLK7 zymogen act | V-ATPase pH | T cell HTS | Yeast superoxide | Rce1 inhib | MIN6 prolif
CCn1c(=O)c(C(=O)NNC(=O)c2ccc(Cl)cc2Cl)c(O)c2ccccc21 | 0.1 | 3.6 | i | 74.1 | i | 0.0
COc1ccc(CCNC(=O)CCSc2nc(-c3ccco3)cc(C(F)(F)F)n2)cc1OC | 0.4 | 0.4 | nt | 102.8 | i | -3.8
CC(C)(O)C1Cc2cc(/C=C/C(=O)O)c(O)cc2O1 (configuration not stated) | -53.3 | 1.4 | nt | nt | i | -5.0
CC1(C)Cc2c(sc(NC(=O)COc3cccc4ccccc34)c2C#N)C(C)(C)N1 | -0.5 | -0.1 | 54.5 | 96.2 | i | -6.4
COc1ccc(OCC(=O)NS(=O)(=O)c2ccc(Cl)cc2)cc1 | 0.2 | 1.1 | 262.2 | 116.6 | + | -2.0
CC1(C)CC(=O)C2=C(C1)NC1=C(C(=O)c3ccccc31)C2c1ccccc1 (configuration not stated) | 0.2 | 3.3 | 375.8 | 92.4 | i | 0.0
Cc1ccc(NC(=O)C2(C)CCN2C(=O)C2CCCCC2)cc1C (configuration not stated) | 0.1 | nt | nt | nt | nt | nt
CC1(C(=O)N(CC(=O)NC2CCCC2)Cc2ccccc2)CC(=O)N=C2C=CC=CN21 (configuration not stated) | 3.7 | 5.5 | 663.1 | 86.3 | + | 2.0
CC(C)CNC(=O)COc1cccc(C(=O)NCc2ccccc2)c1 | -0.4 | 10.5 | 440.7 | 83.0 | + | -1.0
COCCCn1c(=N)c(C(=O)NCc2ccc3c(c2)OCO3)cc2c(=O)n3cccc(C)c3nc21 | 0.2 | -1.1 | nt | nt | nt | nt
Nc1ccc2nc(SCC(=O)Nc3ccc(N4CCOCC4)c(Cl)c3)sc2c1 | 0.0 | 1.1 | 288.9 | 103.1 | i | -5.0
Cc1ccc(NC(=O)CC2OC(=O)c3ccccc32)cc1S(=O)(=O)N1CCOCC1 (configuration not stated) | 1.0 | 1.9 | 214.4 | 86.3 | nt | 4.0
COC(C/C=C/C(=O)[C@H](C)OCc1ccccc1)OC | nt | -3.6 | nt | nt | + | -1.7
Cc1ccc(Nc2nc(-c3sc(N)nc3C)cs2)cc1 | 0.1 | 14.3* | 223.4 | 110.9 | i | -4.1
COc1ccc2nc(N3CCCC3)c(C#N)cc2c1 | 5.8 | 11.4* | 242.0 | 96.0 | i | -1.6
O=c1c(Br)ccc(Br)cc1Br | 0.1 | 62.1* | nt | nt | nt | nt
NC(=O)CSc1nnc2sc3ccccc3n12 | -0.1 | -1.6 | 79.4* | 90.9 | i | -2.4
CSc1ccccc1NC(=O)CN(c1cccc(C)c1)S(C)(=O)=O | 0.3 | 13.1* | 393.9 | 97.8 | i | -0.6
COc1cccc(-c2cc(C(=O)NCCCn3ccnc3)no2)c1 | 0.6 | 4.3 | 109.6 | 85.4 | i | -3.3
O=C1CC2(CCN(C(=O)c3ccccc3[N+](=O)[O-])CC2)Oc2ccccc21 | -0.2 | -4.7 | 303.2 | 112.9 | i | 0.6
CCOc1cc(S(=O)(=O)N(Cc2ccccc2)Cc2ccccc2)c(OCC)cc1-n1cnnn1 | -0.2 | 1.4 | nt | nt | + | nt
CN(C)c1cccc2c(S(=O)(=O)NCC3CCN(C(=O)C(=O)c4cc5ccccc5o4)CC3)cccc12 | 0.1 | nt | nt | nt | nt | nt
CC1=C(C(=O)OC(C)C)C(c2cn(-c3ccccc3)nc2-c2cccs2)NC(=O)N1 (configuration not stated) | 0.3 | 15.7* | 438.1 | 109.0 | i | -1.2
OC1(C#Cc2c(-c3ccsc3)sc3ccccc23)CCCCC1 | -0.8 | nt | nt | nt | nt | nt
COc1cccc(NC(=O)c2cc([N+](=O)[O-])ccc2NC(=O)CNCC2CCCO2)c1 (configuration not stated) | 0.1 | -2.1 | 144.8 | 64.5* | i | 1.6
Cc1ccc(/C=C(\C#N)c2nc3ccccc3[nH]2)s1 | -6.7 | -3.1 | 353.2 | 94.8 | i | -3.4
Cc1ccc2nc(N(CCN(C)C)C(=O)c3ccc4ccccc4c3)sc2c1 | nt | -0.9 | 472.6 | 106.4 | + | 0.4
